The values below come from ChEMBL document CHEMBL3856201, “5,10b-Ethanophenanthridine amaryllidaceae alkaloids inspire the discovery of novel bicyclic ring systems with activity against drug resistant cancer cells” (2016).

The subject of assay [1] is HeLa S3. The experiment in a line: Inhibition of translation in human HeLaS3 assessed as induction of dis-aggregation of polysomes at 50 uM after 1 hr by UV-based […] method. It counts as functional. An outline of the steps: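 HeLa S3 cells were exposed to 50 µM compound for 1 h, then analysed by polysome profiling against a DMSO-treated control profile.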

For assay [2], the system named is HeLa S3. Briefly: Inhibition of translation in human HeLaS3 assessed as increase in eIF2alpha phosphorylation at 50 uM after 1 hr by Western blot analysis. It counts as functional. The method in brief: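 HeLa S3 cells were exposed to 50 µM compound for 1 h. Extracts were resolved by SDS-PAGE and transferred to PVDF. Western blots were probed for phospho-eIF2α, pan-eIF2α and eEF2.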
A general note: A western blot detects proteins with antibodies after separation by electrophoresis.

Assay [3] is described as follows: Antiproliferative activity against drug-resistant human U87 cells after 48 to 96 hrs by MTT assay. It counts as functional, U-87MG ATCC. To be noted: U-87 MG. An outline of the steps:
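U87 cells grown in DMEM with glutamine, gentamicin and penicillin-streptomycin (37 °C, 95% humidity, 5% CO2) were seeded and then treated with 0.001–100 µM compound for 48–96 h. Readout was MTT. Controls were 0.1% DMSO and 1 µM phenyl arsine oxide. The value is the average concentration reducing viability 50%.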
(Tetrazolium assays rely on reduction of a dye to a coloured formazan, in cell work by metabolically active cells.)

Assay [4] is described as follows: Antiproliferative activity against patient-derived paclitaxel-sensitive NCI-H1993 cells after 48 to 96 hrs by MTT assay. It counts as functional. The settings on record: Homo sapiens.
Assay [5] can be described thus: Antiproliferative activity against human MES-SA/Dx5 cells after 48 to 96 hrs by MTT assay. It counts as functional. The method in brief: (§1)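 Parent MES-SA and MES-SA/Dx5 uterine sarcoma cells were grown in RPMI-1640 with 10% FBS. The Dx5 line was kept in 500 nM doxorubicin after stepwise selection from 100 nM in twofold steps, about 2 passages per step. MTT assay used 0.001–100 µM compound for 48–96 h, with 0.1% DMSO and 1 µM phenyl arsine oxide controls. The ratio is the Dx5 GI50 divided by the parent GI50.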

Assay [6] in a line: Antiproliferative activity against drug-resistant human U373 cells after 48 to 96 hrs by MTT assay. It counts as functional, U-373MG ATCC. The settings on record: U373 MG. An outline of the steps:
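Culture was RPMI with 10% heat-inactivated FBS plus glutamine and antibiotics for U373 cells. Compound exposure was 0.001–100 µM for 48–96 h, with 0.1% DMSO and 1 µM phenyl arsine oxide as controls. The MTT assay gave the average concentration cutting viability by 50%; replicate numbers varied.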

Another assay deals with NCI-H1993. The experiment in a line: Potentiation of paclitaxel-induced cytotoxicity against patient-derived paclitaxel-sensitive NCI-H1993 cells assessed as reduction in cell viability up to 100 uM after 96 hrs by Celltiter-Glo luminescent assay. Format: functional, cell-based. The settings on record: Homo sapiens. An outline of the steps: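 NCI-H1993 cells were seeded at 4×10^3 per well and grown 24 h. […] Viability was read by CellTiter-Glo luminescence. Predicted additivity was calculated by Bliss independence, Exy = Ex + Ey − ExEy.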
A general note: ATP-based viability assays read luminescence as a measure of living cells.

The nature of assay [7]: Antiproliferative activity against human MCF7 cells after 48 hrs by MTT assay. Format: functional. The settings on record: MCF7, 48 h. An outline of the steps:
(§2)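 HeLa cells were cultured in DMEM + 10% FBS and MCF-7 cells in RPMI + 10% FBS, both at 37 °C under 5% CO2. Compounds were diluted from DMSO stocks and applied for 48 h. Viability was read by MTT relative to DMSO control. The value is the concentration reducing viability by 50%, ±SD from two independent experiments of 4 replicates each.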

Assay [8] can be described thus: Antiproliferative activity against patient-derived TMZ-sensitive GBM 090909 cells after 48 to 96 hrs by MTT assay. It counts as functional. The settings on record: Homo sapiens. The method in brief: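 Primary GBM neurosphere cultures came from resected patient tumour. Tissue was minced, dissociated with 100 U/mL collagenase in neurobasal medium for 30 min at 37 °C, filtered through 70 µm, spun at 200 × g for 5 min, and grown in ultra-low attachment wells in neurobasal medium with B27. Compounds were applied at 0.001–100 µM for 48–96 h. MTT gave the average 50%-viability concentration.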

The species entered for the next assay is Oryctolagus cuniculus. The experiment in a line: Inhibition of cap/HCV-mediated translation in rabbit reticulocyte lysate expressing FF/HCV/Ren mRNA reporter transcript assessed as reduction in luciferase production at 50 uM after 1 hr relative to control. It counts as functional. An outline of the steps:
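Rabbit reticulocyte lysate was programmed with bicistronic FF/HCV/Ren mRNA and incubated with compound (50 µM) or 0.5% DMSO vehicle. Firefly and Renilla luciferase activities were expressed relative to the DMSO control. Two independent translation reactions, reported with error of the mean.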

Assay [9] is described as follows: Antiproliferative activity against human HeLa cells after 48 hrs by MTT assay. Format: functional. An outline of the steps: as §2
The nature of assay [10]: Antiproliferative activity against drug-resistant human T98G cells after 48 to 96 hrs by MTT assay. It counts as functional. An outline of the steps:
(§3)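 MTT read-out. T98G and Hs683 cells were grown in DMEM with 10% FBS, glutamine, gentamicin and penicillin-streptomycin at 37 °C and 5% CO2. Compounds came from 100 or 50 mM DMSO stocks and were tested at 0.001–100 µM for 48–96 h. Controls were 0.1% DMSO (negative) and 1 µM phenyl arsine oxide (positive). The value is the mean concentration giving 50% viability loss; replicate number varied.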

Assay [11] in a line: Antiproliferative activity against patient-derived TMZ-resistant GBM 031810 cells over-expressing MGMT after 48 to 96 hrs by MTT assay. It counts as functional. The settings on record: Homo sapiens.
Assay [12] can be described thus: Antiproliferative activity against drug-resistant human U251 cells after 48 to 96 hrs by MTT assay. Format: functional. The settings on record: U-251. An outline of the steps:
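U251 cells were kept in 10% MEM with glutamine, gentamicin and penicillin-streptomycin at 37 °C and 5% CO2. After seeding they were grown 24–72 h and then given compounds at 0.001–100 µM (from 100 or 50 mM DMSO stocks) for 48–96 h. Viability was read by MTT. Vehicle control was 0.1% DMSO; 1 µM phenyl arsine oxide served as positive control. The result is the average 50%-viability-reducing concentration.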

The nature of assay [13]: Antiproliferative activity against human MES-SA cells after 48 to 96 hrs by MTT assay. Format: functional. The method in brief: as §1
Assay [14] in a line: Antiproliferative activity against drug-sensitive human Hs683 cells after 48 to 96 hrs by MTT assay. Format: functional. The settings on record: Hs 683. The method in brief: as §3
Assay [15] in a line: Antiproliferative activity against patient-derived paclitaxel-resistant NCI-H2073 cells after 48 to 96 hrs by MTT assay. Format: functional. To be noted: Homo sapiens.
The nature of assay [16]: Inhibition of cap/HCV-mediated translation in mouse Krebs2 cell free extract expressing FF/HCV/Ren mRNA reporter transcript assessed as reduction in luciferase production at 50 uM relative to control. Format: functional. An outline of the steps:
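Krebs-2 translation extracts were programmed with bicistronic FF/HCV/Ren mRNA and incubated with compound at 50 µM or vehicle (0.5% DMSO). Firefly (cap) and Renilla (HCV IRES) luciferase activities were expressed relative to the DMSO control, from 2 independent translation reactions, as mean with error of the mean. Reference inhibitors were 1 µM hippuristanol and 10 µM anisomycin.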

Assay [17] can be described thus: Antiproliferative activity against drug-resistant human A549 cells after 48 to 96 hrs by MTT assay. It counts as functional. An outline of the steps:
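A549 cells grown in RPMI with 10% heat-inactivated FBS, 4 mM glutamine and antibiotics at 37 °C under 5% CO2. Compounds came from 100 or 50 mM DMSO stocks and were tested at 0.001–100 µM for 48–96 h. Read-out was MTT. The value is the mean concentration giving 50% viability loss, with varied replicate numbers. Controls were 0.1% DMSO (negative) and 1 µM phenyl arsine oxide (positive).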

A further assay has as its system MES-SA. Briefly: Selectivity ratio of GI50 for human MES-SA/Dx5 cells to GI50 for human MES-SA cells. Format: functional. The method in brief: as §1
Assay [18] in a line: Antiproliferative activity against drug-resistant human A549 cells up to 100 uM after 48 to 96 hrs by MTT assay relative to control. It counts as functional. An outline of the steps: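 A549 cultures in RPMI with 10% heat-inactivated FBS were treated across a concentration range up to 100 µM, with phenyl arsine oxide as the nondiscriminate cytotoxic reference. Growth curves were read by MTT assay. Two independent experiments, each in 4 replicates.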

Activity calls are given as the source filed them. The calls are words filed in the database; no cut-off is given here.

What is called inhibition is the relative decrease from the control value, in per cent. A word on the GI50: it is the concentration that inhibits growth by half. A lower GI50 goes with more potent growth inhibition. `O=C1C=C[C@]23CC[N@](Cc4c2sc2ccccc42)[C@H]3C1`: the inhibition entry in the assay on HeLa S3 [1] and with HeLa S3 [2] was “Active” in each case. The GI50 in assay [3] is 2 µM; in assay [4] it was 3 µM; in assay [5], 7 µM; in assay [6] it was 2 µM; in assay [7] it was 5 µM; in assay [8] it was 5 µM. For the same compound, the GI50 in assay [9] was found to be 8 µM; in [10], 7 µM; in assay [11] it was 1 µM; in assay [12] it was 1 µM; in assay [13], 5 µM; in assay [14], 3 µM. Moreover, the GI50 was 11 µM in assay [15] and 9 µM in assay [17]. The outcome in the assay on NCI-H1993 was Active. Besides, the inhibition in the assay filed under Oryctolagus cuniculus amounted to 25%. Also, the inhibition at 50 µM in assay [16] is 25%.

Consider `CC(=O)O[C@H]1C(=O)[C@@]2(C)[C@H]([C@H](OC(=O)c3ccccc3)[C@]3(O)C[C@H](OC(=O)[C@H](O)[C@@H](NC(=O)c4ccccc4)c4ccccc4)C(C)=C1C3(C)C)[C@]1(OC(C)=O)CO[C@@H]1C[C@@H]2O` [PACLITAXEL], for which the GI50 came to 0.004 µM in assay [4], 10 µM in assay [5], 0.007 µM in [13] and 2.4 µM in assay [15]. In addition, the RatioGI50 in the assay with MES-SA is reported as greater than 1000. In assay [18], the “inhibition (INH)” value is listed as 50%.
